In test [1] the target is T1, Myeloperoxidase (Homo sapiens) (UniProt P05164).
T1 sequence (whole entry): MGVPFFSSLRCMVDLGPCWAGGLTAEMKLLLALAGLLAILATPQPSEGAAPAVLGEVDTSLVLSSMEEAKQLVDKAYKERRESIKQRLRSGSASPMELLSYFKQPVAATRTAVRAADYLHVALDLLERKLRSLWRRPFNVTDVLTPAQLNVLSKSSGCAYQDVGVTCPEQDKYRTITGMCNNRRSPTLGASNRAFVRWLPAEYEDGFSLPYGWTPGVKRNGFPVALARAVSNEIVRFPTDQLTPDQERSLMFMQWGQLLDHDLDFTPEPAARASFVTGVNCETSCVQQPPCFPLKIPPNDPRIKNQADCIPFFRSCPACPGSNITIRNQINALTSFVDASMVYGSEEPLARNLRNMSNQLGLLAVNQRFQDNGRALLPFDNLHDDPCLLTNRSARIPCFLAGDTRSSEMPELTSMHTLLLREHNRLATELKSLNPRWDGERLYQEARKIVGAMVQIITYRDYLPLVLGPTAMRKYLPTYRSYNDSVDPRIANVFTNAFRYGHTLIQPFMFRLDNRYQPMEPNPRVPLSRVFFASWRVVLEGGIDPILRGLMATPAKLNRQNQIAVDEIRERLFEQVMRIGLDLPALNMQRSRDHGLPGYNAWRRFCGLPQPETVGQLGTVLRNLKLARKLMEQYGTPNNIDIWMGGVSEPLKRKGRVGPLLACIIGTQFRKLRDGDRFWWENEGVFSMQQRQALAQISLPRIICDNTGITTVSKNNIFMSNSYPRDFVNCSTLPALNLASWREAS
Nature of the test: Inhibition of human MPO assessed as residual activity in presence of H2O2. Details: concentration or dose not given beside the values. The method in brief:
(§1)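 Ligand and MPO were mixed with or without H2O2, then diluted 100-fold, and the residual enzymatic activity was measured. An H2O2-alone mixture served as control.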

Test [2] has as its target T1, Myeloperoxidase (Homo sapiens). Nature of the test: Inhibition of human MPO assessed as residual activity in absence of […]. Details: concentration or dose not given beside the values. The method in brief:
as §1

Test [3] concerns the target T2, Myeloperoxidase (Homo sapiens, UniProt P05164).
T2 sequence (P05164 whole entry): T1 sequence (whole entry)
Kind of test: (§2) Inhibition of human MPO.

The target of test [4] is T1, Myeloperoxidase (Homo sapiens). The test is described as §2. The following applies: concentration not given here. Details: concentration or dose not given beside the values.
In test [5] the target is T2, Myeloperoxidase. Kind of test: Irreversible inhibition of MPO (unknown origin). The essentials:
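MPO was preincubated with ligand, with or without H2O2, alongside an H2O2-alone control. The mixture was then diluted 100-fold, residual enzymatic activity was measured, and inactivation was expressed as percent loss of activity.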

For test [6], the target named is T1, Myeloperoxidase (Homo sapiens). Kind of test: Irreversible inhibition of human MPO in presence of H2O2 by stopped-flow method.
For test [7] the target is unchanged. Nature of the test: Inhibition of human MPO assessed as rate constant for reduction of PorFe(4)=O to PorFe(4)-OH in presence of H2O2 by stopped-flow method.
For test [8], the system named is Rattus norvegicus. Nature of the test: Ex vivo inhibition of MPO activity in peritoneal exudate of Wistar albino rat model of carrageenan-induced inflammation assessed as reduction in H2O2-dependent oxidation of TMB at 10 mg/kg, iv measured after 48 hrs. The class given is functional, organism-based. The essentials:
(§3)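 Male Wistar Han rats had inflammation induced by intraperitoneal carrageenan, then received ligand at 10 mg/kg intravenously. Peritoneal liquid was collected. MPO concentration was measured at 24 h, and MPO activity at 24 h and at 48 h after drug administration. Comparators were carrageenan-only rats and reference rats not treated with carrageenan.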

For test [9], the system named is Rattus norvegicus. Nature of the test: Ex vivo inhibition of MPO activity in peritoneal exudate of Wistar albino rat model of carrageenan-induced inflammation assessed as reduction in H2O2-dependent oxidation of TMB at 10 mg/kg, iv measured after 24 hrs. In kind it is functional, organism-based. The essentials: as §3
For test [10], the target named is T1, Myeloperoxidase (Homo sapiens). Kind of test: Reversible inhibition of human MPO assessed as rate constant for reduction of PorFe(4)-OH to ferric MPO in presence of H2O2 by stopped-flow method.
For test [11] the target is unchanged. Kind of test: Inhibition of human MPO assessed as soret band formation at 429 nanometer in presence of H2O2 by stopped-flow method.
Test [12] deals with Rattus norvegicus. Nature of the test: Anti-inflammatory activity in Wistar albino rat assessed as inhibition of carrageenan-induced MPO release at 10 mg/kg, iv measured after 24 hrs by ELISA. In kind it is functional, organism-based. The method in brief:
as §3
Background: In an ELISA, binding on a coated surface is turned into a signal by an enzyme label.

Activity calls are given as the source filed them. The rule behind the calls is not given here. Where only a bound is given, the exact number is not on record here.

As to `CN(C)c1ccc(/C=N/Nc2ccc(F)cc2)cc1`, the Activity in [1] was 84%; in test [2], 87%. The midpoint of inhibition at Myeloperoxidase [3], the IC50, lay at 3100 nM. Also, the inhibition in [4] amounted to 100%.
On to `NNC(=O)c1ccncc1` [ISONIAZID], for which the Activity in test [1] worked out at 64%; in [2] it was 98%. Besides, the IC50 against Myeloperoxidase [3] came out at 4700 nM; against Myeloperoxidase [5] it was 5000 nM. For the same molecule, in test [4], the inhibition was found to be 61%.
Take `COc1ccc(/C=N/Nc2ccc(F)cc2)cc1O`: the figures for the Activity in test [1] and in test [2] were 92% and 81%, respectively. In addition, at Myeloperoxidase [3], it took 1130 nM to reach half-maximal inhibition (IC50). In test [4], this molecule showed an inhibition of 91%.
As for `COc1ccc(/C=N/NC(=O)c2ccncc2)cc1O`, the Activity amounted to 87% in [1] and 88% in test [2]. Moreover, the concentration for half-maximal inhibition (IC50) at Myeloperoxidase [3] turned out to be 430 nM. Also, the inhibition in test [4] amounted to 91%.
With `COc1cc(/C=N/Nc2nncc3ccccc23)ccc1O`, the figures for the Activity in test [1] and in test [2] were 22% and 87%, respectively. Besides, in [6], the inhibition entry is “Active”. Besides, the K in test [7] was 2.8 ×10⁵ /M/s. The molecule also gave an IC50 against Myeloperoxidase [3] of 340 nM. In test [4], this molecule yielded an inhibition of 82%.
Take `NNc1ccc(F)cc1`: the Activity in test [1] came out at 98%; in test [2], 103%. At Myeloperoxidase [3], this molecule came in with a 50% inhibitory concentration (IC50) of more than 5000 nM. Also, the inhibition in test [4] is 61%.
On to `OC/C=N/Nc1nncc2ccccc12`, for which the values for the Activity in test [1] and in test [2] were 18% and 82%, respectively. For the same molecule, the inhibition entry (with Rattus norvegicus [8]; in test [6]; in the test with Rattus norvegicus [9]) was “Active” in each case. Also, the K in test [7] amounted to 3.3 ×10⁵ /M/s. The same molecule showed an IC50 against Myeloperoxidase [3] of 110 nM.
Regarding `CN(C)c1ccc(/C=N/Nc2nncc3ccccc23)cc1`, the Activity worked out at 92% in [1] and 93% in [2]. For the same molecule, the results for the K in test [7] and in test [10] were 7.1 ×10⁵ /M/s and 89.3 M⁻¹ s⁻¹, respectively. The same molecule displayed an IC50 against Myeloperoxidase [3] of 80 nM. In addition, in test [4], the inhibition was found to be 100%. In addition, the inhibition entry (in the test on Rattus norvegicus [9]; in [11]) was “Active” in each case.
For `NNc1nncc2ccccc12` [HYDRALAZINE], the Activity in test [1] amounted to 19%; in test [2], 92%. The K in test [7] came to 7.1 ×10⁵ /M/s. The IC50 at Myeloperoxidase [3] and against Myeloperoxidase [5] was 900 nM throughout. The same molecule showed an inhibition in test [4] of 61%.
Turning to `COc1ccc(/C=N/Nc2nncc3ccccc23)cc1O`, the Activity in test [1] was found to be 25%; in [2], 93%. The inhibition entry in the test with Rattus norvegicus [8], in the test on Rattus norvegicus [12] and in the test with Rattus norvegicus [9] was “Active” each time. The concentration for half-maximal inhibition (IC50) on Myeloperoxidase [3] amounted to 150 nM. In addition, in [4], the inhibition was found to be 91%.
In [4], `Cc1ccc(NN)cc1` had an inhibition of 61%.
For `COc1cc(/C=N/NC(=O)c2ccncc2)ccc1O` [FTIVAZIDE], the Activity is 91% in test [1] and 96% in [2]. Moreover, the midpoint of inhibition against Myeloperoxidase [3], the IC50, lay at 460 nM. For the same molecule, the inhibition in test [4] was 82%.
`OC/C=N/Nc1ccc(F)cc1`: the Activity in test [1] was 97%; in [2], 107%. On Myeloperoxidase [3], this molecule yielded a half-maximal inhibitory concentration (IC50) of more than 5000 nM.
The like results for `O=C(N/N=C/CO)c1ccncc1` were, in that order, 94%, 100% and more than 5000 nM.
`NNc1cccc2ccccc12` gave an inhibition in test [4] of 61%.
On to `CN(C)c1ccc(/C=N/NC(=O)c2ccncc2)cc1` [N'-(4-DIMETHYLAMINOBENZYLIDENE)ISONICOTINOHYDRAZIDE], for which the Activity in [1] amounted to 93%; in [2], 91%. The molecule also registered an IC50 against Myeloperoxidase [3] of 1620 nM. This molecule also showed an inhibition in test [4] of 100%.
`COc1cc(/C=N/Nc2ccc(F)cc2)ccc1O`: the Activity in [1] turned out to be 98%; in [2] it was 89%. The molecule further returned an IC50 at Myeloperoxidase [3] of 1200 nM. In [4], this molecule yielded an inhibition of 82%.

By IC50 is commonly meant the concentration that gives 50% inhibition. Broadly, the inhibition is the share of the control response that was lost under treatment.

Values taken from ChEMBL document CHEMBL3875231, “From Dynamic Combinatorial Chemistry to in Vivo Evaluation of Reversible and Irreversible Myeloperoxidase Inhibitors” (ACS Med Chem Lett, 2017).
